# Results: article PMC9044819 (RSC Advances, 2021)
# “And” between values parts separate entries of the source, which are not always exact repeats. Identical values can stand only once. Like-named read-outs stand apart in the source and are kept apart here.
# Legend:
# Human VEGFR-2 = Human VEGFR-2 (Homo sapiens, UniProt P35968); experiment: In vitro VEGFR-2 assay; format: biochemical
# MCF-7 = experiment: cells; format: cell-based, human
# BAX/Bcl-2 ratio = experiment: Western blot, BAX/Bcl-2 ratio in HepG-2; format: cell-based, human; details: HepG-2 treated 24 h, 2.3 μM; control 1.00; mean ± SEM
# Procedure, shortened: (§1)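 HepG-2 cells exposed 24 h to test compound at 2.3 μM, then probed by western blot for BAX, Bcl-2, active caspase-9 and active caspase-3. Each band is normalized to β-actin and expressed relative to control, and the BAX/Bcl-2 ratio is also tabulated. Values are mean ± SEM of three independent experiments, with significance flagged at p < 0.05, 0.01 and 0.001.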
# HepG-2 cells = experiment: Cell cycle analysis; format: cell-based, human; details: HepG-2, 17b 2.3 μM
# primary rat hepatocytes = experiment: In vitro cytotoxicity against normal hepatic cells; format: cell-based; details: HepG-2 vs primary rat hepatocytes
# Bcl-2 = experiment: Western blot, Bcl-2 expression in HepG-2; format: cell-based, human
# Procedure, shortened: as §1
# HepG-2 = experiment: MTT anti-proliferative assay, HepG-2; format: cell-based, human
# caspase-9 = experiment: Western blot, active caspase-9 in HepG-2; format: cell-based, human
# Procedure, shortened: as §1
# caspase-3 = experiment: Western blot, active caspase-3 in HepG-2; format: cell-based, human
# Procedure, shortened: as §1
# BAX = experiment: Western blot, BAX expression in HepG-2; format: cell-based, human
# Procedure, shortened: as §1
# [1] = HepG-2 treated 24 h, 2.3 μM, control 1.00, mean ± SEM
# Sequence of Human VEGFR-2 (P35968 20-1356): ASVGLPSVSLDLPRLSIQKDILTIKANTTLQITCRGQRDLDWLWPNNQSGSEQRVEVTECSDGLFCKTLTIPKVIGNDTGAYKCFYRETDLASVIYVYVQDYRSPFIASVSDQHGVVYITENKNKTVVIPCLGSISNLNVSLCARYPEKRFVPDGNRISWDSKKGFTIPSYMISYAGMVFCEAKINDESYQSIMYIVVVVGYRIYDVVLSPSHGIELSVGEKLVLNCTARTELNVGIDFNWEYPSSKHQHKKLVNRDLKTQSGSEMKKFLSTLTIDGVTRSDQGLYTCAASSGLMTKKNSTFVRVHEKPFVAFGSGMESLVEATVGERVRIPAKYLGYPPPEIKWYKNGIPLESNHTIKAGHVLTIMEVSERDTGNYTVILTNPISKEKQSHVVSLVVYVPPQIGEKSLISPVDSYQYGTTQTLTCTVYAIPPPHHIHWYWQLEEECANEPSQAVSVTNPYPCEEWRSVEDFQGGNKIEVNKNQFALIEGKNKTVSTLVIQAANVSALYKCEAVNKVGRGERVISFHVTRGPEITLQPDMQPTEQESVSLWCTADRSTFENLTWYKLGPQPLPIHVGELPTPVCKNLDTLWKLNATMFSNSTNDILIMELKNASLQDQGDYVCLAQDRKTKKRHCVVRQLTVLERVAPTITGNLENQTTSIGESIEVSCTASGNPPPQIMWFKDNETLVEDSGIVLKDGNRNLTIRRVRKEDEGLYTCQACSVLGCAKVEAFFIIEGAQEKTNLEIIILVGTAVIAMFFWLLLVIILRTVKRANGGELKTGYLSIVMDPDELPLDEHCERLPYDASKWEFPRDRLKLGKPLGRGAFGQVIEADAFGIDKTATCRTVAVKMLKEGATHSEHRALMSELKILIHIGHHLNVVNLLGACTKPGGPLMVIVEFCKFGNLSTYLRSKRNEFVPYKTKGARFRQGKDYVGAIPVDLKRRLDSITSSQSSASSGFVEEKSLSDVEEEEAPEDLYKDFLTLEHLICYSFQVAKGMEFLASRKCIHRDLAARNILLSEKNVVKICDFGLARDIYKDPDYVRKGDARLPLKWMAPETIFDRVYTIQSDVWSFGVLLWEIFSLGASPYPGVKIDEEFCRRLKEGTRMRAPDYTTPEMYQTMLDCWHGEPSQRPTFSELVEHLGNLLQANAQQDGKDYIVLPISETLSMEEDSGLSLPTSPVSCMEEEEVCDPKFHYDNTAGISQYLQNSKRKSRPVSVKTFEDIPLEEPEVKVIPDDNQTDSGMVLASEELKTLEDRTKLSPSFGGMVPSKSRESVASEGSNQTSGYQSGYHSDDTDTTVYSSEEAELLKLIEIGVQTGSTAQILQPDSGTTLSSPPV
smiles,measurement,setting,value
"CCCCNC(=O)c1ccc(NC(=O)CSc2nc3ccccc3nc2C)cc1 [Compound 15a, N-Butyl-4-(2-((3-methylquinoxalin-2-yl)thio)acetamido)benzamide]",IC50,Human VEGFR-2,23.1 ± 0.8 nM
"Cc1nc2ccccc2nc1SCC(=O)Nc1ccc(C(=O)Nc2cccc(Cl)c2)cc1 [Compound 15b, N-(3-Chlorophenyl)-4-(2-((3-methylquinoxalin-2-yl)thio)acetamido)benzamide]",IC50,Human VEGFR-2,3.4 ± 0.2 nM
"Cc1nc2ccccc2nc1SCC(=O)Nc1ccc(C(=O)Nc2ccc(O)cc2)cc1 [Compound 15c, N-(4-Hydroxyphenyl)-4-(2-((3-methylquinoxalin-2-yl)thio)acetamido)benzamide]",IC50,Human VEGFR-2,27.8 ± 1.2 nM
"Cc1nc2ccccc2nc1SCC(=O)Nc1ccc(C(=O)Nc2ccc([N+](=O)[O-])cc2O)cc1 [Compound 15d, N-(2-Hydroxy-4-nitrophenyl)-4-(2-((3-methylquinoxalin-2-yl)thio)acetamido)benzamide]",IC50,Human VEGFR-2,31.5 ± 1.3 nM
"Cc1nc2ccccc2nc1SCC(=O)Nc1ccc(C(=O)NNC(=O)c2ccccc2O)cc1 [Compound 16, N-(4-(2-(2-Hydroxybenzoyl)hydrazine-1-carbonyl)phenyl)-2-((3-methylquinoxalin-2-yl)thio)acetamide]",IC50,Human VEGFR-2,18.5 ± 0.8 nM
"CCCCNC(=O)c1ccc(NC(=O)Cn2c(=O)c(C)nc3ccccc32)cc1 [Compound 17a, N-Butyl-4-(2-(3-methyl-2-oxoquinoxalin-1(2H)-yl)acetamido)benzamide]",IC50,Human VEGFR-2,11.2 ± 0.4 nM
"Cc1nc2ccccc2n(CC(=O)Nc2ccc(C(=O)Nc3cccc(Cl)c3)cc2)c1=O [Compound 17b, N-(3-Chlorophenyl)-4-(2-(3-methyl-2-oxoquinoxalin-1(2H)-yl)acetamido)benzamide]",IC50,"MCF-7; read-out: MCF-7 (IC50), MTT, mean ± S.D. of three experiments",2.8 ± 0.2 µM
same,Protein expression (normalized to β-actin) BAX/Bcl-2 ratio,BAX/Bcl-2 ratio,9.30 ± 2.66
same,Cell cycle analysis (%) % G1,HepG-2 cells,40.03 ± 2.82 %
same,Cell cycle analysis (%) % G2/M,HepG-2 cells,30.38% and 30.38 ± 2.93 %
same,Cell cycle analysis (%) % S,HepG-2 cells,28.31 ± 1.01%
same,Cell cycle analysis (%) % Sub-G1,HepG-2 cells,1.27 ± 0.17%
same,cytotoxic activity against cancer HepG-2 cell line more than against normal hepatic cells,primary rat hepatocytes,10 fold
same,downregulation of Bcl-2 level,"Bcl-2; HepG-2, 2.3 μM",around 3 fold
same,Protein expression (normalized to β-actin) Bcl-2,Bcl-2; [1],0.32 ± 0.04
same,IC50,"HepG-2; read-out: HepG-2 (IC50), MTT, mean ± S.D. of three experiments",2.3 ± 0.2 µM
same,increase of caspase-9 level compared to control cells,"caspase-9; HepG-2, 2.3 μM",1.74 fold
same,Protein expression (normalized to β-actin) Caspases-9,caspase-9; [1],1.74 ± 0.20
same,increase of caspase-3 level compared to control cells,"caspase-3; HepG-2, 2.3 μM",1.8 fold
same,Protein expression (normalized to β-actin) Caspases-3,caspase-3; [1],1.85 ± 0.26
same,boost of BAX level,"BAX; HepG-2, 2.3 μM",approximately 4 fold
same,Protein expression (normalized to β-actin) BAX,BAX; [1],4.21 ± 0.60
"Cc1nc2ccccc2n(CC(=O)Nc2ccc(C(=O)Nc3ccc(O)cc3)cc2)c1=O [Compound 17c, N-(4-Hydroxyphenyl)-4-(2-(3-methyl-2-oxoquinoxalin-1(2H)-yl)acetamido)benzamide]",IC50,Human VEGFR-2,13.9 ± 0.5 nM
"Cc1nc2ccccc2n(CC(=O)Nc2ccc(C(=O)Nc3ccc([N+](=O)[O-])cc3O)cc2)c1=O [Compound 17d, N-(2-Hydroxy-4-nitrophenyl)-4-(2-(3-methyl-2-oxoquinoxalin-1(2H)-yl)acetamido)benzamide]",IC50,"MCF-7; Homo sapiens, MCF7, read-out: MCF-7 (IC50, μM)",35.2 ± 1.6 µM
same,IC50,Human VEGFR-2,11.2 ± 0.3 nM
same,IC50,"HepG-2; Homo sapiens, HepG2, read-out: HepG-2 (IC50, μM)",22.4 ± 1.3 µM
"Cc1nc2ccccc2n(CC(=O)Nc2ccc(C(=O)NNC(=O)c3ccccc3O)cc2)c1=O [Compound 18, N-(4-(2-(2-Hydroxybenzoyl)hydrazine-1-carbonyl)phenyl)-2-(3-methyl-2-oxoquinoxalin-1(2H)-yl)acetamide]",IC50,Human VEGFR-2,11.2 ± 0.2 nM
"CNC(=O)c1cc(Oc2ccc(NC(=O)Nc3ccc(Cl)c(C(F)(F)F)c3)cc2)ccn1 [Sorafenib, sorafenib, reference compound]",cytotoxic activity against cancer HepG-2 cell line more than against normal hepatic cells,primary rat hepatocytes,11 fold
